PfM18AAP inh-1 – PfM18AAP enzyme inhibition; recombinant PfM18AAP, H-Glu-NHMec fluorogenic cleavage; hit rate 1.2% among 290,000; inhibition, % at 7.35 µM;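 active = inhibition above the campaign mean inhibition over all tested compounds plus 3 SD, cut at about 28% in these data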;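 also: 0% = plate median of test compound wells and 100% = 2 mM ZnCl2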
UBC13 inh – inhibitors of human UBC13 polyubiquitin chain formation; TR-FRET; hit rate 0.47% among 330,000; P61088; inhibition, % at 20 µM; in the data active = inhibition above about 45%, passing the limit was not always enough
EBNA-1 inh – blocks EBNA-1 binding to DNA; inhibition, % at 14.8 µM; hit rate 0.34% among 300,000; EBNA-1 DNA binding, fluorescence polarization; AID 1950; in the data active = inhibition above about 28%
PfG6PD inh – PfG6PD (Plasmodium falciparum) enzyme inhibition; hit rate 0.78% among 350,000; inhibition, % at 20 µM; PfGluPho enzyme, NADPH resazurin-diaphorase fluorescence; AID 504690;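 active = inhibition reaching at least a set limit at 20 µM in the primary screen, cut at about 59% in these data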;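 also: 0% = DMSO wells with substrate and 100% = DMSO wells lacking glucose-6-phosphate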
Apaf1 inhib – inhibitors of human Apaf-1 apoptosome; reconstituted apoptosome caspase-3 activity, DEVD-Rh110 fluorescence; inhibition, % at 20 µM; hit rate 0.71% among 330,000; AID 489030; active = inhibition of at least 40% at 20 µM;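 also: plate controls were DMSO wells for no effect and DEVD-CHO caspase inhibitor wells for full effect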
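Assay system – apoptosome proteins · Medium – Hepes buffer, pH 7.5 · Also added – cytochrome c with DEVD-Rh110 · Timing – 30 min compound preincubation, 50 min activation, room temperature · Detection – Rh110 fluorescence, excitation 480 nm, emission 540 nm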
ZTA DNA inh – counter-screen for EBNA-1 inhibitors: inhibitors of Epstein-Barr virus ZTA; inhibition, % at 11 µM; AID 2234; hit rate 0.15% among 320,000; ZTA-DNA binding, fluorescence polarization; in the data active = inhibition above about 33%
PfM18AAP inh-2 – PfM18AAP inhibition, confirmation | hit rate 28% among 2,400 | recombinant PfM18AAP, H-Glu-NHMec fluorogenic cleavage | inhibition, % at 7.35 µM | shares compounds with PfM18AAP inh-1;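 active = mean inhibition over replicate wells above the hit cutoff set for the earlier primary screen, cut at about 29% in these data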;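 also: 0% = median of test compound wells and 100% = 2 mM ZnCl2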
CTSL1 confirm – Cathepsin L (human) inhibition, confirmation. inhibition, % at 5.96 µM. 2,400 tested, under 10 active. purified cathepsin L1, Z-Leu-Arg-MCA fluorescence. shares compounds with PfM18AAP inh-1. AID 2178;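 active = average inhibition across replicates above the hit cutoff set in the earlier primary screen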;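 also: 0% = median of test compound wells and 100% = Z-Phe-Ala-diazomethylketone 1 µM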
* hit, by the source's call; / = not tested or not shown. This is a sample that favours compounds with a hit; in the whole collection about 2.9% have one here.

SMILES	PfM18AAP inh-1	UBC13 inh	EBNA-1 inh	PfG6PD inh	Apaf1 inhib	ZTA DNA inh	PfM18AAP inh-2	CTSL1 confirm
Cc1ccc(-n2c(SCC(=O)N(C)C)nnc2-c2ccco2)cc1	0.5	6.3	-18.9	-10.6	-0.8	-5.7	/	/
O=C(N=Nc1c(O)[nH]c2ccc(Br)cc12)c1cc(-c2cccs2)nc2ccccc12	-13.5	/	/	-8.1	/	/	/	/
CSc1ccc(C(=S)N2CCN(C(c3ccccc3)c3ccccc3)CC2)cc1	41.2*	2.5	20.4	56.1	5.2	5.2	-5.2	-1.4
COc1cc(Cl)c(C)cc1NC(=S)NN	31.9*	-9.1	4.2	17.6	-2.8	-2.1	21.1	-6.1
O=[N+]([O-])c1cc(Br)c(O)c(/C=N/Nc2nnnn2-c2cccc3ccccc23)c1	38.4*	-28.9	3.1	-14.9	1.7	18.6	-4.7	-6.7
Cn1c(CNc2ccc(Cl)cc2)nc2ccccc21	-10.3	-11.0	-12.7	23.2	11.9	-14.1	/	/
NNc1ccc2c(C(F)(F)F)cc(C(F)(F)F)nc2n1	45.5*	6.3	9.1	11.8	9.2	-14.6	24.1	-3.8
Cc1ccc(S(=O)(=O)NNc2nnc(C)c(=O)[nH]2)cc1	73.9*	-2.3	-19.6	23.1	-2.4	-6.7	39.3*	-5.2
Cc1nc2ccccn2c1-c1csc(Nc2ccc(C(=O)O)cc2)n1	42.9*	-3.9	-2.5	16.4	2.1	-4.1	22.7	-0.2
Cc1ncc(CO)c(/C=N/Nc2ccc(C(F)(F)F)cn2)c1O	47.7*	-3.6	-5.8	-21.6	2.9	11.8	-26.5	0.8
COc1cccc(NC(=O)CN2CCC(NC(=O)c3ccccc3C)CC2)c1	/	/	/	-10.6	/	/	/	/
Cc1ccccc1C(=O)NNC(=S)NC(=O)c1cccnc1	27.6	3.0	-11.0	-1.3	-2.5	-3.9	/	/
C=CCN(CC=C)CC(=O)Nn1c(C)ccc1C	/	/	/	-5.9	/	/	/	/
COc1cc(C2C(C#N)=C(N)OC3=C2C(=O)CCC3)cc2c1OCO2 (stereo unspecified)	34.2*	-1.0	-0.4	-6.2	10.4	-8.4	-41.7	-3.9
CC#CC(=O)N1CCC(C(=O)Nc2ccc(Oc3ccccc3)nc2)CC1	-2.1	0.3	-7.7	10.7	8.7	1.4	/	/
O=C(/C=C/c1ccccc1)Nn1cnnc1	80.3*	7.3	5.6	-6.2	-1.5	13.6	70.0*	0.5
NNc1nnc2c3cc(F)ccc3n(CCc3ccccc3)c2n1	44.0*	-20.2	-1.6	22.7	16.5	-0.5	3.0	5.9
Cc1ccc(C(=O)N/C(=C\c2ccco2)C(=O)N2CCOCC2)cc1C	22.8	-4.7	-17.3	12.6	-3.5	-17.8	/	/
CCOC(=O)c1ccc(CC(=O)c2ccc(O)c(O)c2O)o1	48.4*	-1.3	/	21.8	6.7	/	-0.2	-0.2
O=C(C1=C[C@H](c2ccc3c(c2)OCO3)C[C@H](OCc2ccc(CO)cc2)O1)N1CCCCCCC1	32.7*	7.8	5.8	4.4	11.6	-13.9	-21.9	1.6
CNC(=S)NNc1nc(C)cc(C)n1	68.1*	-5.3	-10.0	15.6	-7.2	-7.2	48.1*	-0.4
COc1cc(CNc2ccc3[nH]c(=O)[nH]c3c2)ccc1OCc1c(F)cccc1Cl	9.8	6.4	/	22.4	7.9	/	/	/
COc1cc2ccc(=O)oc2c(O)c1OCC=C(C)C	40.1*	2.2	-1.2	-11.5	-3.4	-2.5	-37.7	1.7
CCc1cccc(CC)c1NC(=S)NCCc1ccc(O)c(O)c1	64.7*	10.8	-8.0	23.8	5.3	-11.9	39.6*	-8.6
CNC(=S)n1cnc(N)n1	39.5*	2.1	-4.8	-10.3	-2.3	-0.9	-33.8	0.3
SMILES	PfM18AAP inh-1	UBC13 inh	EBNA-1 inh	PfG6PD inh	Apaf1 inhib	ZTA DNA inh	PfM18AAP inh-2	CTSL1 confirm
COc1ccc(NC(=O)n2nc(OC(=O)c3cccs3)cc2N)cc1	49.7*	5.5	7.6	17.6	0.9	10.8	4.8	-16.7
N#Cc1cc(-c2ccccc2)nc(NN)n1	42.6*	-4.5	-8.8	-16.1	2.5	-3.3	30.6*	6.5
O=C(CSc1nnnn1-c1ccc(F)cc1)c1ccc(O)c(O)c1	47.4*	/	-4.2	-26.2	/	-1.2	28.1*	-5.1
Cc1ccccc1N1CCN(Cc2cc3c(cc2[N+](=O)[O-])OCO3)CC1	35.1*	-19.4	-10.8	11.3	8.1	-10.0	-26.4	-1.4
CC[C@@H]1CC=C[C@H]2[C@H]1C(=O)N(Cc1ccccc1)[C@H]2c1cc(C)ccc1F	/	-5.7	/	/	12.3	/	/	/
Cc1cccc(-c2nnc(C(C)Nc3cccc(C(=O)NC4CC4)c3)o2)c1 (stereo unspecified)	/	/	/	14.2	/	/	/	/
Cc1cc(C)n(-c2ncnc3ccccc23)n1	-0.4	0.3	-9.1	-0.3	2.9	-9.8	/	/
CC(=O)Nc1ccc(S(=O)(=O)Nn2cnnc2)cc1	36.7*	-2.1	-5.8	-13.5	10.6	-24.4	36.1*	5.5
CCOC(=O)c1nn(C)c2[nH]c(=O)n(C)c(=O)c12	/	/	/	-8.0	/	/	/	/
CC(=O)Nc1nonc1NC(=O)CSc1ncn[nH]1	47.6*	-0.6	4.6	0.8	-9.8	7.7	39.6*	0.1
C[C@H](CO)N1C[C@H](C)[C@@H](CN(C)S(=O)(=O)c2cccs2)OCc2cnnn2CCCC1=O	/	/	/	-1.9	/	/	/	/
CCc1ccc(NC(=O)Cn2c(=O)n(CCC(=O)NC3CCN(Cc4ccccc4)CC3)c(=O)c3ccccc32)cc1	-11.3	15.9	5.9	-21.5	-5.1	-12.7	/	/
O=C(Cn1nnc(-c2ccc3c(c2)OCO3)n1)NCc1ccccc1	0.3	-1.1	18.8	0.0	-3.2	6.3	/	/
CCNC(=S)NNc1nc(N2CCCCC2)nc(N2CCOCC2)n1	44.0*	2.2	-4.6	7.3	9.5	-16.0	20.4	-7.6
CCOc1cccc(Nc2ccc([N+](=O)[O-])cn2)c1	-12.9	-10.9	4.4	8.3	5.9	1.4	/	/
CC[C@]12c3[nH]c4cc(-c5ccco5)ccc4c3CCN1C(=O)[C@@H](CC(=O)NCc1ccc(OC)c(OC)c1)C[C@@H]2C(=O)N1CCN(C(=O)c2ccco2)CC1	/	/	/	38.7	19.1	/	/	/
Cc1ccc2nc(NNC(=O)c3ccc(S(=O)(=O)N4CCc5ccccc5C4)cc3)sc2c1	26.7	-69.3	7.8	-28.0	9.8	7.3	/	/
CCOc1ccc(Nc2cc(C)nc(N3CCOCC3)n2)cc1	-6.6	4.9	-0.1	-2.6	9.9	-9.7	/	/
N#CCSc1nnc(COc2cccc3ccccc23)n1-c1cccc(Cl)c1	-1.0	13.8	3.3	44.6	29.5	-1.9	/	/
N=c1c(S(=O)(=O)c2ccccc2)cc2c(=O)n3ccccc3nc2n1CCCN1CCOCC1	33.6*	-16.8	-13.3	5.3	9.2	1.6	-29.6	-4.3
CCOc1ccc2c(c1)S/C(=C\c1cccs1)C(=O)N2	34.3*	-1.4	8.2	-22.1	10.6	13.2	-33.5	-1.4

Bioassay records (PubChem BioAssay)
